Source: ChEMBL document CHEMBL5346932, “Structure-activity relationships of actively FhuE transported rifabutin derivatives with potent activity against Acinetobacter baumannii” (Eur J Med Chem, 2023)
≈ marks a conversion by molar mass, not a printed value. Calls of active or inactive are those of the source. The rule behind the calls is not given here.

Key:
Type in all cases: functional
Acinetobacter baumannii [1] = assay: Antibacterial activity against Acinetobacter baumannii HUMC1 cultured in RPMI 1640 medium supplemented with 10% FCS assessed as bacterial growth inhibition incubated for 20 hrs by CLSI based microbroth dilution method
How it was run: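 CLSI broth microdilution in RPMI 1640 + 10% FCS in place of CAMHB. Compounds in 2-fold dilution series; inoculum 5×10^5 CFU/mL. Plates held static at 35 °C for 20 h. MIC read visually as the lowest concentration with no visible growth. […] is the reciprocal of this MIC.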

Staphylococcus aureus = assay: Antibacterial activity against Staphylococcus aureus USA300 UAMS-1625 assessed as bacterial growth inhibition incubated for 20 hrs by CLSI based microbroth dilution method
How it was run: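 CLSI broth microdilution in CAMHB against S. aureus USA300 UAMS-1625. Compounds in 2-fold dilution series; inoculum 5×10^5 CFU/mL. Incubated without shaking at 35 °C for 20 h. MIC read visually as the lowest concentration preventing visible growth. Fold changes are relative to the rifabutin MIC.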

Acinetobacter baumannii [2] = assay: Antibacterial activity against Acinetobacter baumannii HUMC1 harboring FhuE deletion mutant assessed as bacterial growth inhibition incubated for 20 hrs by CLSI based microbroth dilution method
How it was run: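 Microbroth dilution per CLSI in RPMI 1640 + 10% FCS (in place of CAMHB). Compounds as 2-fold serial dilutions; inoculum 5×10^5 CFU/mL of previously described HUMC1-derived mutant strains. Incubated static at 35 °C for 20 h. MIC read visually as lowest concentration preventing visible growth.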

[3] = Acinetobacter baumannii, HUMC1, 20 h, read-out: MIC

MIC (Acinetobacter baumannii [1]; [3]) [µg/mL] | Structure (SMILES) | further results
0.016 (≈ 0.0186 µM) | CO[C@H]1/C=C/O[C@@]2(C)Oc3c(C)c(O)c4c(c3C2=O)C2=NC3(CCN([C@H]5CCCO5)CC3)NC2=C(NC(=O)/C(C)=C\C=C\[C@H](C)[C@H](O)[C@@H](C)[C@@H](O)[C@@H](C)[C@H](OC(C)=O)[C@@H]1C)C4=O | –
– | CO[C@H]1/C=C/O[C@@]2(C)Oc3c(C)c(O)c4c(c3C2=O)C2=NC3(CCN(CC5CCCCC5)CC3)NC2=C(NC(=O)/C(C)=C\C=C\[C@H](C)[C@H](O)[C@@H](C)[C@@H](O)[C@@H](C)[C@H](OC(C)=O)[C@@H]1C)C4=O (stereo in doubt; form 1) [listing 1 of 2 here] | Activity (Staphylococcus aureus): Active
1 (≈ 1.11 µM) | CO[C@H]1/C=C/O[C@@]2(C)Oc3c(C)c(O)c4c(c3C2=O)C2=NC3(CCN(CCN5CCOCC5)CC3)NC2=C(NC(=O)/C(C)=C\C=C\[C@H](C)[C@H](O)[C@@H](C)[C@@H](O)[C@@H](C)[C@H](OC(C)=O)[C@@H]1C)C4=O | –
0.5 (≈ 0.571 µM) | CO[C@H]1/C=C/O[C@@]2(C)Oc3c(C)c(O)c4c(c3C2=O)C2=NC3(CCN(CC(=O)N(C)C)CC3)NC2=C(NC(=O)/C(C)=C\C=C\[C@H](C)[C@H](O)[C@@H](C)[C@@H](O)[C@@H](C)[C@H](OC(C)=O)[C@@H]1C)C4=O | –
0.125 (≈ 0.141 µM) | CO[C@H]1/C=C/O[C@@]2(C)Oc3c(C)c(O)c4c(c3C2=O)C2=NC3(CCN(C5CCCCC5C)CC3)NC2=C(NC(=O)/C(C)=C\C=C\[C@H](C)[C@H](O)[C@@H](C)[C@@H](O)[C@@H](C)[C@H](OC(C)=O)[C@@H]1C)C4=O (some centres not stated) | –
8 (≈ 9.27 µM) | CCOC(=O)N1CCC2(CC1)N=C1C(=C3NC(=O)/C(C)=C\C=C\[C@H](C)[C@H](O)[C@@H](C)[C@@H](O)[C@@H](C)[C@H](OC(C)=O)[C@H](C)[C@@H](OC)/C=C/O[C@@]4(C)Oc5c(C)c(O)c(c1c5C4=O)C3=O)N2 | –
– | COC(=O)CN1CCC2(CC1)N=C1C(=C3NC(=O)/C(C)=C\C=C\[C@H](C)[C@H](O)[C@@H](C)[C@@H](O)[C@@H](C)[C@H](OC(C)=O)[C@H](C)[C@@H](OC)/C=C/O[C@@]4(C)Oc5c(C)c(O)c(c1c5C4=O)C3=O)N2 | MIC (Acinetobacter baumannii [2]): 0.5 µg/mL (≈ 0.579 µM); MIC (Acinetobacter baumannii [1]; Acinetobacter baumannii, HUMC1, read-out: MIC): 0.5 µg/mL (≈ 0.579 µM)
0.5 (≈ 0.704 µM) | CO[C@H]1/C=C/O[C@@]2(C)Oc3c(C)c(O)c4c(c3C2=O)C(=N)C(N)=C(NC(=O)/C(C)=C\C=C\[C@H](C)[C@H](O)[C@@H](C)[C@@H](O)[C@@H](C)[C@H](OC(C)=O)[C@@H]1C)C4=O | –
2 (≈ 2.53 µM) | CO[C@H]1/C=C/O[C@@]2(C)Oc3c(C)c(O)c4c(c3C2=O)C2=NC3(CCOCC3)NC2=C(NC(=O)/C(C)=C\C=C\[C@H](C)[C@H](O)[C@@H](C)[C@@H](O)[C@@H](C)[C@H](OC(C)=O)[C@@H]1C)C4=O | –
0.25 (≈ 0.301 µM) | CO[C@H]1/C=C/O[C@@]2(C)Oc3c(C)c(O)c4c(c3C2=O)C2=NC3(CCN(CC#N)CC3)NC2=C(NC(=O)/C(C)=C\C=C\[C@H](C)[C@H](O)[C@@H](C)[C@@H](O)[C@@H](C)[C@H](OC(C)=O)[C@@H]1C)C4=O | –
0.004 (≈ 0.00472 µM) | CCCCN1CCC2(CC1)N=C1C(=C3NC(=O)/C(C)=C\C=C\[C@H](C)[C@H](O)[C@@H](C)[C@@H](O)[C@@H](C)[C@H](OC(C)=O)[C@H](C)[C@@H](OC)/C=C/O[C@@]4(C)Oc5c(C)c(O)c(c1c5C4=O)C3=O)N2 | Activity (Staphylococcus aureus): Active
0.125 (≈ 0.143 µM) | CO[C@H]1/C=C/O[C@@]2(C)Oc3c(C)c(O)c4c(c3C2=O)C2=NC3(CCN(C[C@H]5CCCO5)CC3)NC2=C(NC(=O)/C(C)=C\C=C\[C@H](C)[C@H](O)[C@@H](C)[C@@H](O)[C@@H](C)[C@H](OC(C)=O)[C@@H]1C)C4=O | –
0.06 (≈ 0.0676 µM) | CO[C@H]1/C=C/O[C@@]2(C)Oc3c(C)c(O)c4c(c3C2=O)C2=NC3(CCN(CC5CCCCC5)CC3)NC2=C(NC(=O)/C(C)=C\C=C\[C@H](C)[C@H](O)[C@@H](C)[C@@H](O)[C@@H](C)[C@H](OC(C)=O)[C@@H]1C)C4=O (stereo in doubt; form 1) [listing 2 of 2 here] | –
– | CO[C@H]1/C=C/O[C@@]2(C)Oc3c(C)c(O)c4c(c3C2=O)C2=NC3(CCN(C5CC5)CC3)NC2=C(NC(=O)/C(C)=C\C=C\[C@H](C)[C@H](O)[C@@H](C)[C@@H](O)[C@@H](C)[C@H](OC(C)=O)[C@@H]1C)C4=O (stereo in doubt; form 2) | MIC (Acinetobacter baumannii [1]; 20 h): 0.001 µg/mL (≈ 0.0012 µM)
0.008 (≈ 0.00965 µM) | C#CCN1CCC2(CC1)N=C1C(=C3NC(=O)/C(C)=C\C=C\[C@H](C)[C@H](O)[C@@H](C)[C@@H](O)[C@@H](C)[C@H](OC(C)=O)[C@H](C)[C@@H](OC)/C=C/O[C@@]4(C)Oc5c(C)c(O)c(c1c5C4=O)C3=O)N2 | –
0.5 (≈ 0.561 µM) | COC(=O)CCCN1CCC2(CC1)N=C1C(=C3NC(=O)/C(C)=C\C=C\[C@H](C)[C@H](O)[C@@H](C)[C@@H](O)[C@@H](C)[C@H](OC(C)=O)[C@H](C)[C@@H](OC)/C=C/O[C@@]4(C)Oc5c(C)c(O)c(c1c5C4=O)C3=O)N2 | –
4 (≈ 4.8 µM) | CO[C@H]1/C=C/O[C@@]2(C)Oc3c(C)c(O)c4c(c3C2=O)C2=NC3(CCN(C(C)=O)CC3)NC2=C(NC(=O)/C(C)=C\C=C\[C@H](C)[C@H](O)[C@@H](C)[C@@H](O)[C@@H](C)[C@H](OC(C)=O)[C@@H]1C)C4=O | –
0.5 (≈ 0.559 µM) | CO[C@H]1/C=C/O[C@@]2(C)Oc3c(C)c(O)c4c(c3C2=O)C2=NC3(CCN(CCc5ccccc5)CC3)NC2=C(NC(=O)/C(C)=C\C=C\[C@H](C)[C@H](O)[C@@H](C)[C@@H](O)[C@@H](C)[C@H](OC(C)=O)[C@@H]1C)C4=O | Activity (Staphylococcus aureus): Active
0.03 (≈ 0.0332 µM) | CO[C@H]1/C=C/O[C@@]2(C)Oc3c(C)c(O)c4c(c3C2=O)C2=NC3(CCN(C(C)(C)CC(C)(C)C)CC3)NC2=C(NC(=O)/C(C)=C\C=C\[C@H](C)[C@H](O)[C@@H](C)[C@@H](O)[C@@H](C)[C@H](OC(C)=O)[C@@H]1C)C4=O | –
0.03 (≈ 0.0338 µM) | CO[C@H]1/C=C/O[C@@]2(C)Oc3c(C)c(O)c4c(c3C2=O)C2=NC3(CCN(C5CCCC(C)C5)CC3)NC2=C(NC(=O)/C(C)=C\C=C\[C@H](C)[C@H](O)[C@@H](C)[C@@H](O)[C@@H](C)[C@H](OC(C)=O)[C@@H]1C)C4=O (some centres not stated) | –
0.25 (≈ 0.282 µM) | CO[C@H]1/C=C/O[C@@]2(C)Oc3c(C)c(O)c4c(c3C2=O)C2=NC3(CCN(C5CCN(C)CC5)CC3)NC2=C(NC(=O)/C(C)=C\C=C\[C@H](C)[C@H](O)[C@@H](C)[C@@H](O)[C@@H](C)[C@H](OC(C)=O)[C@@H]1C)C4=O | –
0.016 (≈ 0.0188 µM) | COCCN1CCC2(CC1)N=C1C(=C3NC(=O)/C(C)=C\C=C\[C@H](C)[C@H](O)[C@@H](C)[C@@H](O)[C@@H](C)[C@H](OC(C)=O)[C@H](C)[C@@H](OC)/C=C/O[C@@]4(C)Oc5c(C)c(O)c(c1c5C4=O)C3=O)N2 | –
0.008 (≈ 0.00914 µM) | CO[C@H]1/C=C/O[C@@]2(C)Oc3c(C)c(O)c4c(c3C2=O)C2=NC3(CCN(C5CCOCC5)CC3)NC2=C(NC(=O)/C(C)=C\C=C\[C@H](C)[C@H](O)[C@@H](C)[C@@H](O)[C@@H](C)[C@H](OC(C)=O)[C@@H]1C)C4=O | –
0.125 (≈ 0.142 µM) | CO[C@H]1/C=C/O[C@@]2(C)Oc3c(C)c(O)c4c(c3C2=O)C2=NC3(CCN(Cc5ccccc5)CC3)NC2=C(NC(=O)/C(C)=C\C=C\[C@H](C)[C@H](O)[C@@H](C)[C@@H](O)[C@@H](C)[C@H](OC(C)=O)[C@@H]1C)C4=O | Activity (Staphylococcus aureus): Active
– | CO[C@H]1/C=C/O[C@@]2(C)Oc3c(C)c(O)c4c(c3C2=O)C2=NC3(CCN(CC5CCCCC5)CC3)NC2=C(NC(=O)/C(C)=C\C=C\[C@H](C)[C@H](O)[C@@H](C)[C@@H](O)[C@@H](C)[C@H](OC(C)=O)[C@@H]1C)C4=O (stereo in doubt; form 2) | MIC (Acinetobacter baumannii [1]; 20 h): 0.03 µg/mL (≈ 0.0338 µM)
– | CO[C@H]1/C=C/O[C@@]2(C)Oc3c(C)c(O)c4c(c3C2=O)C2=NC3(CCN(C5CCCC5)CC3)NC2=C(NC(=O)/C(C)=C\C=C\[C@H](C)[C@H](O)[C@@H](C)[C@@H](O)[C@@H](C)[C@H](OC(C)=O)[C@@H]1C)C4=O (stereo in doubt; form 2) | MIC (Acinetobacter baumannii [1]; 20 h): 0.004 µg/mL (≈ 0.00466 µM)
8 | CO[C@H]1/C=C/O[C@@]2(C)Oc3c(C)c(O)c4c(c3C2=O)C2=NC3(CC[N+](C)(C)CC3)NC2=C(NC(=O)/C(C)=C\C=C\[C@H](C)[C@H](O)[C@@H](C)[C@@H](O)[C@@H](C)[C@H](OC(C)=O)[C@@H]1C)C4=O.[I-] | –
0.004 (≈ 0.00475 µM) | C#CCCN1CCC2(CC1)N=C1C(=C3NC(=O)/C(C)=C\C=C\[C@H](C)[C@H](O)[C@@H](C)[C@@H](O)[C@@H](C)[C@H](OC(C)=O)[C@H](C)[C@@H](OC)/C=C/O[C@@]4(C)Oc5c(C)c(O)c(c1c5C4=O)C3=O)N2 | –

Structure (SMILES) | MIC (Acinetobacter baumannii [1]; [3]) [µg/mL] | further results
CCCN1CCC2(CC1)N=C1C(=C3NC(=O)/C(C)=C\C=C\[C@H](C)[C@H](O)[C@@H](C)[C@@H](O)[C@@H](C)[C@H](OC(C)=O)[C@H](C)[C@@H](OC)/C=C/O[C@@]4(C)Oc5c(C)c(O)c(c1c5C4=O)C3=O)N2 | 0.004 (≈ 0.0048 µM) | MIC (Acinetobacter baumannii [2]): 0.5 µg/mL (≈ 0.6 µM); Activity (Staphylococcus aureus): Active
CO[C@H]1/C=C/O[C@@]2(C)Oc3c(C)c(O)c4c(c3C2=O)C2=NC3(CCCCC3)NC2=C(NC(=O)/C(C)=C\C=C\[C@H](C)[C@H](O)[C@@H](C)[C@@H](O)[C@@H](C)[C@H](OC(C)=O)[C@@H]1C)C4=O | 0.125 (≈ 0.158 µM) | MIC (Acinetobacter baumannii [2]): 0.5 µg/mL (≈ 0.633 µM)
CO[C@H]1/C=C/O[C@@]2(C)Oc3c(C)c(O)c4c(c3C2=O)C2=NC3(CCN(CC5CC5)CC3)NC2=C(NC(=O)/C(C)=C\C=C\[C@H](C)[C@H](O)[C@@H](C)[C@@H](O)[C@@H](C)[C@H](OC(C)=O)[C@@H]1C)C4=O | 0.001 (≈ 0.00118 µM) | MIC (Acinetobacter baumannii [2]): 0.5 µg/mL (≈ 0.592 µM); Activity (Staphylococcus aureus): Active
COC(=O)[C@@H](C)N1CCC2(CC1)N=C1C(=C3NC(=O)/C(C)=C\C=C\[C@H](C)[C@H](O)[C@@H](C)[C@@H](O)[C@@H](C)[C@H](OC(C)=O)[C@H](C)[C@@H](OC)/C=C/O[C@@]4(C)Oc5c(C)c(O)c(c1c5C4=O)C3=O)N2 | 0.125 (≈ 0.143 µM) | MIC (Acinetobacter baumannii [2]): 0.5 µg/mL (≈ 0.57 µM)
